Assay results: paper PMC11600146 (JACS Au, 2024)
Converted amounts (≈) assume the structure as drawn. “Also recorded” adds a separate entry of the source.

How the values were obtained:
K. pneumoniae LpxH = target: T1, K. pneumoniae LpxH (Klebsiella pneumoniae, UniProt A6T5R0); test: LpxE-coupled LpxH activity assay; format: biochemical
T1 sequence (A6T5R0 1-240): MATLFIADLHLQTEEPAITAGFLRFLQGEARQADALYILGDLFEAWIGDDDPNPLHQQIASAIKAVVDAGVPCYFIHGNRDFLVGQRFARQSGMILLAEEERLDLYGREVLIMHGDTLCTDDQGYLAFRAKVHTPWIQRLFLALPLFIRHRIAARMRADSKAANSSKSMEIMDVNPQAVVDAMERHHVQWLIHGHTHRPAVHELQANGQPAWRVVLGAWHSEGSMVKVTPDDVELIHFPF
Outline: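 LpxE-coupled assay with GB1-K. pneumoniae LpxH-His10, 10 ng/mL final (1 ng/mL for two analogs, with an extended time course), 100 μM UDP-DAGn. Buffer: Tris-HCl pH 8.0, BSA, Triton X-100, 1 mM MnCl2, DTT, 10% DMSO. Reaction at 37 °C; time-point aliquots quenched with 5 mM EDTA, then A. aeolicus LpxE 5 μg/mL for 30 min, formic acid, malachite green, A620. Triplicates. IC50 from dose–response fit; Ki = IC50/(1+[S]/KM), KM 68.1 μM.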

E. coli LpxH = target: T2, E. coli LpxH (Escherichia coli, UniProt P43341); test: LpxE-coupled LpxH activity assay; format: biochemical
T2 sequence (P43341 1-240): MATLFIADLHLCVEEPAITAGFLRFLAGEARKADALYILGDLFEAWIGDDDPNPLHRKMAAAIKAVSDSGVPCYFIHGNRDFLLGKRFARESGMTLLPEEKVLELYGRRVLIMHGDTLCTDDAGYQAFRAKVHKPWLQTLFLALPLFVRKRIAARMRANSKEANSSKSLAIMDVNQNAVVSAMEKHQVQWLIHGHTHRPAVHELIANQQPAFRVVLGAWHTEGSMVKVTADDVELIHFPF
Outline: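 LpxE-coupled assay with GB1-E. coli LpxH-His10 (10 ng/mL in 2× enzyme/inhibitor mix; 0.5 ng/mL final for two analogs, with a longer time course). Mixes were preincubated 10 min at 37 °C and quenched with EDTA, then LpxE 30 min, malachite green, A620. Run in triplicate. IC50 fitted; Ki from competitive equation, KM 61.7 μM.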

E. coli 25922 [1] = test: MIC assay, broth microdilution; format: cell-based; conditions: Escherichia coli, 25922, 22 h, read-out: E. coli 25922 MIC (μg/mL)
K. pneumoniae 10031 [2] = test: Time-kill kinetics; format: cell-based
K. pneumoniae 10031 [3] = test: Spontaneous resistance development; format: cell-based
Outline: (§1)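 Five to six colonies per strain, from antibiotic-free LB agar, grown to OD 1 and concentrated tenfold. […] Colonies repassaged on fresh 8× MIC plates for 48 h, counted and sequenced. Frequency is resistant growth divided by initial inoculum density.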

E. coli 25922 [4] = test: Spontaneous resistance development; format: cell-based
Outline: as §1

HEK293 cells = test: In vitro cytotoxicity, CellTiter-Glo 2.0 cell viability assay; format: cell-based
HepG2 cells = test: as above; format: cell-based; conditions: HepG2, 100 μM (63 μg/mL), 24 h
K. pneumoniae 10031 [5] = test: MIC assay, broth microdilution; format: cell-based; conditions: Klebsiella pneumoniae, 10031, 22 h, read-out: K. pneumoniae 10031 MIC (μg/mL)
Outline: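 Broth microdilution adapted from NCCLS methods. Overnight cultures were diluted to OD600 0.006 in cation-adjusted Mueller–Hinton medium with 7% DMSO and incubated with a range of test compound concentrations at 37 °C for 22 h. MTT (5 mg/mL) was added for 3 h, solubilized with 2-propanol, and read as the absorbance difference at 570 and 690 nm. MIC was the lowest concentration with readings within 4-fold of bacteria-free wells.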

Structure (SMILES) | IC50 (K. pneumoniae LpxH) | IC50 (E. coli LpxH) | MIC (E. coli 25922 [1]) | type of antibiotic action (K. pneumoniae 10031 [2]; time-kill, regrowth prevented up to 24 h at or above the MIC) | reduction of bacterial viability (K. pneumoniae 10031 [2]; within 6 h, at or above the MIC) | Rate of spontaneous resistance mutations @4× MIC (K. pneumoniae 10031 [3]; K. pneumoniae 10031, 4× MIC) | Rate of spontaneous resistance mutations @8× MIC (K. pneumoniae 10031 [3]; K. pneumoniae 10031, 8× MIC) | Rate of spontaneous resistance mutations @4× MIC (E. coli 25922 [4]; E. coli 25922, 4× MIC) | Rate of spontaneous resistance mutations @8× MIC (E. coli 25922 [4]; E. coli 25922, 8× MIC) | cytotoxicity (cell viability) (HEK293 cells; HEK293, 100 μM (63 μg/mL), 24 h) | safety index (HEK293 cells; no cytotoxicity at 63 μg/mL in HEK293 or HepG2 versus MICs 0.31 and 0.04 μg/mL) | cytotoxicity (cell viability) (HepG2 cells) | MIC (K. pneumoniae 10031 [5])
CN(c1ccccc1C(=O)Nc1ccc(S(=O)(=O)N2CCN(c3cc(C(F)(F)F)cc(Cl)n3)CC2)cc1)S(C)(=O)=O [JH-LPH-107] | 130 pM | 130 pM | 0.31 µg/mL (≈ 0.49 µM) | bactericidal | > 1000 fold | 2.0 × 10^-9 | 9.1 × 10^-10 | 2.5 × 10^-9 | 1.4 × 10^-9 | did not cause any significant cytotoxicity; also recorded: no significant cytotoxicity | > 100 fold | did not cause any significant cytotoxicity; also recorded: no significant cytotoxicity | –
CC(=O)N1CCc2cc(S(=O)(=O)N3CCN(c4nccc(C(F)(F)F)n4)CC3)ccc21 [JH-LPH-93] | 100000 pM | – | – | – | – | – | – | – | – | – | – | – | 1.3 µg/mL (≈ 2.85 µM)
CC(=O)N1CCc2cc(S(=O)(=O)N3CCN(c4cc(C(F)(F)F)cc(Cl)n4)CC3)ccc21 [JH-LPH-92] | – | – | > 64 µg/mL | – | – | – | – | – | – | – | – | – | 0.08 µg/mL (≈ 0.164 µM)
